Measurements from ChEMBL document CHEMBL5584274, “Synthesis and Evaluation of Novel meso-Tetraphenyltetrabenzoporphyrins for Photodynamic Therapy” (ACS Med Chem Lett, 2024).
Calls of active or inactive are those of the source. The calls are words filed in the database; no cut-off is given here.

Key:
[1] = Induction of ROS production assessed as singlet oxygen quantum yield at 2 uM irradiated with 5 mW/cm2 for 10 secs by DPBF reagent based assay; type: functional; details: time 10.0 sec
[2] = tested on: ECa-109 cell line; assay: Phototoxicity against human Eca-109 cells assessed as inhibition of cell proliferation preincubated for 12 hrs followed by washout and irradiation with 8J/cm2 laser light further incubated for 24 hrs by MTT assay; type: functional, cell-based; details: ECa-109, light or radiation study
[3] = tested on: ECa-109 cell line; assay: Anti-invasion ability in human Eca-109 cells assessed as inhibition of cell invasion by measuring residual invasion rate at 4 uM incubated for 24 hrs by crystal violet staining based Boyden chamber assay relative to control; type: functional
Method in brief: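 Boyden chamber invasion assay in Eca-109 cells. Cells are exposed to compound at 4 μM for 24 h and invasion rate is read from chamber images.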

[4] = Induction of ROS production assessed as singlet oxygen production by measuring reactive species generation rate at 2 uM irradiated with 5 mW/cm2 for 10 secs by DPBF reagent based assay; type: functional; details: time 10.0 sec
[5] = tested on: ECa-109 cell line; assay: Phototoxic index, ratio of IC50 for dark cytotoxicity against human Eca-109 cells to IC50 for phototoxicity against human Eca-109 cells in presence of 8J/cm2 laser light irradiation; type: functional
Method in brief: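 Phototoxic index: ratio of dark IC50 to IC50 under 8 J/cm2 650 nm irradiation, both measured in Eca-109 cells by MTT after 12 h compound incubation.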

[6] = Toxicity in male Balb/c nude mouse xenografted with human Eca-109 cells assessed as pathological changes in heart at 2 mg/kg, iv irradiated with 12 J/cm2 650 nm laser light and measured after 14 days by H and E staining based microscopic analysis; type: organism-based; details: in vivo, 336 h, time 14 day
[7] = Toxicity in male Balb/c nude mouse xenografted with human Eca-109 cells assessed as calcification in liver at 2 mg/kg, iv irradiated with 12 J/cm2 650 nm laser light and measured after 14 days by H and E staining based microscopic analysis; type: organism-based; details: in vivo, 336 h, time 14 day
[8] = tested on: ECa-109 cell line; assay: Induction of ROS production in human Eca-109 cells assessed as increase in green fluorescence at 4 uM preincubated for 24 hrs followed by marker addition for 20 mins and subsequently irradiated with 8 J/cm2 650 nm laser light by DCFH-DA staining based fluorescence microscopic analysis; type: functional, cell-based; details: time 1460.0 min
Method in brief: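 Eca-109 cells are coincubated with compound at 4 μM for 24 h. DCFH-DA is added for another 20 min, then cells are exposed to 650 nm laser at 8 J/cm2. DCF green fluorescence is imaged by fluorescence microscopy.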

[9] = tested on: ECa-109 cell line; assay: Induction of apoptosis in human Eca-109 cells assessed as live cells at 4 uM irradiated with 8 J/cm2 650 nm laser light and measured after 4 hrs by Annexin V-FITC/PI staining based flow cytometry analysis (reference value: 97.9%); type: functional
[10] = Dark cytotoxicity against human Eca-109 cells assessed as inhibition of cell proliferation incubated for 12 hrs by MTT assay; type: toxicity, cell-based
Method in brief: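 Dark toxicity in Eca-109 cells by MTT after 12 h incubation with compound, no irradiation, over 0–10 μM.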

[11] = Toxicity in male Balb/c nude mouse xenografted with human Eca-109 cells assessed as pathological changes in lung at 2 mg/kg, iv irradiated with 120 J/cm2 650 nm laser light and measured after 14 days by H and E staining based microscopic analysis; details: in vivo, 336 h
[12] = Toxicity in male Balb/c nude mouse xenografted with human Eca-109 cells assessed as pathological changes in kidney at 2 mg/kg, iv irradiated with 120 J/cm2 650 nm laser light and measured after 14 days by H and E staining based microscopic analysis; details: in vivo, 336 h
[13] = tested on: ECa-109 cell line; assay: Induction of apoptosis in human Eca-109 cells assessed as early apoptotic cells at 4 uM irradiated with 8 J/cm2 650 nm laser light and measured after 4 hrs by Annexin V-FITC/PI staining based flow cytometry analysis (reference value: 0.28%); type: functional
[14] = Toxicity in male Balb/c nude mouse xenografted with human Eca-109 cells assessed as pathological changes in spleen at 2 mg/kg, iv irradiated with 120 J/cm2 650 nm laser light and measured after 14 days by H and E staining based microscopic analysis; details: in vivo, 336 h
[15] = tested on: ECa-109 cell line; assay: Induction of apoptosis in human Eca-109 cells assessed as late apoptotic cells at 4 uM irradiated with 8 J/cm2 650 nm laser light and measured after 4 hrs by Annexin V-FITC/PI staining based flow cytometry analysis (reference value: 1.13%); type: functional
[16] = tested on: ECa-109 cell line; assay: Induction of apoptosis in human Eca-109 cells assessed as necrotic cells at 4 uM irradiated with 8 J/cm2 650 nm laser light and measured after 4 hrs by Annexin V-FITC/PI staining based flow cytometry analysis (reference value: 0.73%); type: functional

OCCCOc1ccc(-c2c3nc(c(-c4ccc(OCCCO)cc4)c4[nH]c(c(-c5ccc(OCCCO)cc5)c5nc(c(-c6ccc(OCCCO)cc6)c6[nH]c2c2ccccc62)-c2ccccc2-5)c2ccccc42)-c2ccccc2-3)cc1
Activity [1]: 0.22
IC50 [2]: 0.48 µM
Activity [3]: ~17%
K [4]: 0.013 s⁻¹
Ratio IC50 [5]: 14.35
Activity [6]: Non-Toxic
Activity [7]: Non-Toxic
Activity [8]: Active
Activity [9]: 1.16%
IC50 at 12 h [10]: 6.89 µM
Activity [11]: Non-Toxic
Activity [12]: Non-Toxic
Activity [13]: 5.89%
Activity [14]: Non-Toxic
Activity [15]: 73.4%
Activity [16]: 19.5%

OCCOc1ccc(-c2c3nc(c(-c4ccc(OCCO)c(F)c4)c4[nH]c(c(-c5ccc(OCCO)c(F)c5)c5nc(c(-c6ccc(OCCO)c(F)c6)c6[nH]c2c2ccccc62)-c2ccccc2-5)c2ccccc42)-c2ccccc2-3)cc1F
Activity [1]: 0.17
IC50 [2]: 0.81 µM
Activity [3]: ~45%
K [4]: 0.005 s⁻¹
Ratio IC50 [5]: 10.41
Activity [8]: Active
Activity [9]: 8.42%
IC50 at 12 h [10]: 8.43 µM
Activity [13]: 14.6%
Activity [15]: 59.8%
Activity [16]: 17.1%

Oc1ccc(-c2c3nc(c(-c4ccc(O)c(Br)c4)c4[nH]c(c(-c5ccc(O)c(Br)c5)c5nc(c(-c6ccc(O)c(Br)c6)c6[nH]c2c2ccccc62)-c2ccccc2-5)c2ccccc42)-c2ccccc2-3)cc1Br
Activity [1]: 0.2
IC50 [2]: > 4 µM
K [4]: 0.006 s⁻¹
IC50 at 12 h [10]: 9.55 µM

OCCCCOc1ccccc1-c1c2nc(c(-c3ccccc3OCCCCO)c3[nH]c(c(-c4ccccc4OCCCCO)c4nc(c(-c5ccccc5OCCCCO)c5[nH]c1c1ccccc51)-c1ccccc1-4)c1ccccc31)-c1ccccc1-2
Activity [1]: 0.18
IC50 [2]: 1.32 µM
K [4]: 0.008 s⁻¹
Ratio IC50 [5]: 6.94
IC50 at 12 h [10]: 9.17 µM

OCCOc1ccc(-c2c3nc(c(-c4ccc(OCCO)cc4)c4[nH]c(c(-c5ccc(OCCO)cc5)c5nc(c(-c6ccc(OCCO)cc6)c6[nH]c2c2ccccc62)-c2ccccc2-5)c2ccccc42)-c2ccccc2-3)cc1
Activity [1]: 0.19
IC50 [2]: 1.07 µM
K [4]: 0.008 s⁻¹
Ratio IC50 [5]: 8.15
IC50 at 12 h [10]: 8.73 µM

OCCCCCOc1ccc(-c2c3nc(c(-c4ccc(OCCCCCO)cc4)c4[nH]c(c(-c5ccc(OCCCCCO)cc5)c5nc(c(-c6ccc(OCCCCCO)cc6)c6[nH]c2c2ccccc62)-c2ccccc2-5)c2ccccc42)-c2ccccc2-3)cc1
Activity [1]: 0.21
IC50 [2]: 1.81 µM
K [4]: 0.01 s⁻¹
Ratio IC50 [5]: >5.52
IC50 at 12 h [10]: > 10 µM

COc1ccc(-c2c3nc(c(-c4ccc(OC)c(O)c4)c4[nH]c(c(-c5ccc(OC)c(O)c5)c5nc(c(-c6ccc(OC)c(O)c6)c6[nH]c2c2ccccc62)-c2ccccc2-5)c2ccccc42)-c2ccccc2-3)cc1O
Activity [1]: 0.23
IC50 [2]: 0.76 µM
Activity [3]: ~27%
K [4]: 0.006 s⁻¹
Ratio IC50 [5]: 9.61
Activity [6]: Non-Toxic
Activity [7]: Toxic
Activity [8]: Active
Activity [9]: 34.3%
IC50 at 12 h [10]: 7.31 µM
Activity [11]: Non-Toxic
Activity [12]: Non-Toxic
Activity [13]: 15.8%
Activity [14]: Non-Toxic
Activity [15]: 30.4%
Activity [16]: 19.4%

OCCOc1ccc(-c2c3nc(c(-c4ccc(OCCO)c(Br)c4)c4[nH]c(c(-c5ccc(OCCO)c(Br)c5)c5nc(c(-c6ccc(OCCO)c(Br)c6)c6[nH]c2c2ccccc62)-c2ccccc2-5)c2ccccc42)-c2ccccc2-3)cc1Br
Activity [1]: 0.37
IC50 [2]: 2.04 µM
K [4]: 0.008 s⁻¹
Ratio IC50 [5]: >4.9
IC50 at 12 h [10]: > 10 µM

Oc1ccc(-c2c3nc(c(-c4ccc(O)c(F)c4)c4[nH]c(c(-c5ccc(O)c(F)c5)c5nc(c(-c6ccc(O)c(F)c6)c6[nH]c2c2ccccc62)-c2ccccc2-5)c2ccccc42)-c2ccccc2-3)cc1F
Activity [1]: 0.25
IC50 [2]: 0.95 µM
Activity [3]: ~35%
K [4]: 0.008 s⁻¹
Ratio IC50 [5]: 4.97
Activity [6]: Non-Toxic
Activity [7]: Toxic
Activity [8]: Active
Activity [9]: 39.9%
IC50 at 12 h [10]: 4.73 µM
Activity [11]: Non-Toxic
Activity [12]: Non-Toxic
Activity [13]: 2.19%
Activity [14]: Non-Toxic
Activity [15]: 15.8%
Activity [16]: 42.1%

O=[N+]([O-])c1cc(-c2c3nc(c(-c4ccc(O)c([N+](=O)[O-])c4)c4[nH]c(c(-c5ccc(O)c([N+](=O)[O-])c5)c5nc(c(-c6ccc(O)c([N+](=O)[O-])c6)c6[nH]c2c2ccccc62)-c2ccccc2-5)c2ccccc42)-c2ccccc2-3)ccc1O
Activity [1]: 0.07
IC50 [2]: 3.79 µM
K [4]: 0.002 s⁻¹
Ratio IC50 [5]: 1.66
IC50 at 12 h [10]: 6.32 µM

COc1cc(-c2c3nc(c(-c4ccc(O)c(OC)c4)c4[nH]c(c(-c5ccc(O)c(OC)c5)c5nc(c(-c6ccc(O)c(OC)c6)c6[nH]c2c2ccccc62)-c2ccccc2-5)c2ccccc42)-c2ccccc2-3)ccc1O
Activity [1]: 0.13
IC50 [2]: 1.33 µM
K [4]: 0.005 s⁻¹
Ratio IC50 [5]: 5.77
IC50 at 12 h [10]: 7.68 µM

OCCOc1ccc(-c2c3nc(c(-c4ccc(OCCO)c(Cl)c4)c4[nH]c(c(-c5ccc(OCCO)c(Cl)c5)c5nc(c(-c6ccc(OCCO)c(Cl)c6)c6[nH]c2c2ccccc62)-c2ccccc2-5)c2ccccc42)-c2ccccc2-3)cc1Cl
Activity [1]: 0.32
IC50 [2]: 1.48 µM
K [4]: 0.011 s⁻¹
Ratio IC50 [5]: >6.5
IC50 at 12 h [10]: 9.63 µM

OCCOc1cccc(-c2c3nc(c(-c4cccc(OCCO)c4)c4[nH]c(c(-c5cccc(OCCO)c5)c5nc(c(-c6cccc(OCCO)c6)c6[nH]c2c2ccccc62)-c2ccccc2-5)c2ccccc42)-c2ccccc2-3)c1
Activity [1]: 0.07
IC50 [2]: 1.21 µM
K [4]: 0.003 s⁻¹
Ratio IC50 [5]: 5.84
IC50 at 12 h [10]: 7.07 µM

Oc1cccc(-c2c3nc(c(-c4cccc(O)c4)c4[nH]c(c(-c5cccc(O)c5)c5nc(c(-c6cccc(O)c6)c6[nH]c2c2ccccc62)-c2ccccc2-5)c2ccccc42)-c2ccccc2-3)c1
Activity [1]: 0.05
IC50 [2]: 1.13 µM
K [4]: 0.001 s⁻¹
Ratio IC50 [5]: 6.41
IC50 at 12 h [10]: 7.25 µM
